# The list is not random: actives were taken first. Their share in the collection is about 1.6%.
# LEDGF integ inh: blocks HIV-1 LEDGF/p75-dependent DNA integration; inhibition, % at 3.7 µM; 370,000 tested, 0.64% active; TR-FRET IN-LEDGF/p75 DNA integration, Eu/Cy5; AID 743269;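 active means inhibition above the screen-wide mean plus 3 SD, cut at about 13% in these data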;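 further: signal is the Cy5 over europium emission ratio at 671 and 618 nm; 0% = plate median of compound wells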
# MBD2 inh: inhibitors of human MBD2 binding to methylated oligonucleotide | inhibition, % at 4.4 µM | Q9UBB5 | TR-FRET | 370,000 tested, 0.31% active; in the data active means inhibition above about 13%
# Target sequence (Q9UBB5 whole entry, looked up): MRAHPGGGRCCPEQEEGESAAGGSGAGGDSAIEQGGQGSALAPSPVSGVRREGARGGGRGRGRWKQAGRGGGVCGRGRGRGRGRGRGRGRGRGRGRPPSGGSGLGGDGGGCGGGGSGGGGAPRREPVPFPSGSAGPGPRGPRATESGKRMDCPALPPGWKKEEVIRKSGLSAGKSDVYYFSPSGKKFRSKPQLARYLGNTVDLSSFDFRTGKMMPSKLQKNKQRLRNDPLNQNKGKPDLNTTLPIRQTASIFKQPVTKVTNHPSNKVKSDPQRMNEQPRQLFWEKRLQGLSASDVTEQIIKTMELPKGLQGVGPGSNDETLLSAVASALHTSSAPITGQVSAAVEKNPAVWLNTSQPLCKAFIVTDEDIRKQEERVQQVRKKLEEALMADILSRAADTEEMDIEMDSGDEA
# UHRF1 MBD2 ctr: human UHRF1 methylated DNA binding inhibitors. inhibition, % at 4.4 µM. AID 687016. UHRF1 binding to methylated oligo, TR-FRET. 370,000 tested, 0.75% active. Q96T88; in the data active means inhibition above about 21%;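 further: UHRF1 SRA domain binding a hemimethylated CpG hairpin DNA probe; 0% = median of test compound wells and 100% = reference inhibitor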
# TDP2 absorb: TDP2 (human) inhibition, absorbance primary screen; O95551; recombinant TDP2, T5PNP hydrolysis, p-nitrophenol absorbance 415 nm; inhibition, % at 12.8 µM; 370,000 tested, 0.34% active;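 active means inhibition above the mean of all tested compounds plus 3 SD, set per campaign, cut at about 25% in these data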;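 further: 0% = DMSO with enzyme and 100% = buffer with substrate but no TDP2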
#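 Test system: Human TDP2 enzyme | Reagent: 5 mM T5PNP | Compound dosing: 12.8 µM single point, 1% DMSO | Incubation: Enzyme reaction with compound for 2 h at 37 °C | Technique: p-Nitrophenol epi absorbance | Read-out: % inhibition relative to enzyme-containing and enzyme-free wells | Benchmarks: High control without enzyme, low control DMSO plus TDP2 | Replicates: Singlicate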
# IN multimer act: counter-screen for LEDGF/p75 integration inhibitors: HIV-1 integrase multimerization activators; shares compounds with LEDGF integ inh; TR-FRET HIV-1 integrase multimerization, biochemical; activation, % at 7.7 µM; 2,000 tested, 17% active; in the data active means activation above about 8.9%
# TRFRET interf: counter-screen for LEDGF/p75 integration inhibitors: TR-FRET optical interference | shares compounds with LEDGF integ inh | TR-FRET optical interference counterscreen, HIV-1 IN multimerization | inhibition, % at 7.7 µM | 2,000 tested, under 10 active | AID 1053135;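 active means inhibition above the mean over all tested compounds plus 3 SD, which no compound reached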;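 further: 0% = integrase with antibodies and DMSO and 100% = antibodies without integrase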
# LEDGF integ conf: confirmation of HIV-1 LEDGF/p75-dependent integration inhibitors. shares compounds with LEDGF integ inh. TR-FRET LEDGF/p75-dependent HIV-1 integration, biochemical. inhibition, % at 3.7 µM. 2,000 tested, 36% active. AID 1053136; in the data active means inhibition above about 14%
# An asterisk follows results filed as active; / = no result shown.
SMILES,LEDGF integ inh,MBD2 inh,UHRF1 MBD2 ctr,TDP2 absorb,IN multimer act,TRFRET interf,LEDGF integ conf
O=C(CSc1nc2ccccc2[nH]1)NC1CCS(=O)(=O)C1 (configuration not stated),37*,0,-1,4,0,-1,-8
COc1ccc(CN(CCN2CCOCC2)C(=O)c2cccc(F)c2F)cc1OC,-3,0,2,6,/,/,/
O=C(NNC(=O)c1cccc(-n2cccc2)c1)c1ccccc1,2,4,1,6,/,/,/
COCCN1C(=O)CN(S(C)(=O)=O)CC1(C)C(=O)NCc1ccccc1 (configuration not stated),14*,1,0,8,0,-1,-1
O=C(COc1ccccc1[N+](=O)[O-])NCCC1=CCCCC1,18*,-2,-2,-2,0,-2,-1
Brc1ccc(C2=Nc3cccc4cccc(c34)N2)o1,42*,6,0,-7,-1,4,5
Cc1ccc(-c2c(C(=O)O)c(C(=O)O)c3n2CSC3)cc1,14*,-4,2,9,0,-1,-5
CCC(=O)N(C)C[C@@H]1Oc2cc(Br)ccc2S(=O)(=O)N([C@@H](C)CO)C[C@@H]1C,-2,3,1,8,/,/,/
CCOC(=O)C1(CCOc2ccccc2)CCN(Cc2ccc(CO)o2)CC1,18*,6,1,0,0,-2,1
CCOC(=O)c1c(C)c(C(=O)NC2CCCCCC2)c(C)n1C,66*,1,-2,14,-1,3,5
Cc1noc(C)c1C(=O)Nc1ccccc1-c1ccccc1,27*,1,0,5,0,0,1
COc1cc(Br)cc(/C=N/NC(=O)Cc2ccccc2)c1O,-6,3,-3,1,/,/,/
CCOc1ccc(-n2c(COc3ccc(C)cc3)nnc2SCC(=O)Nc2ccc(F)c(F)c2)cc1,2,2,-3,1,/,/,/
COc1ccc(C(=O)N(c2ccc(OC)cc2)S(=O)(=O)c2cccs2)cc1,24*,-8,1,0,0,-2,-2
Cc1nc2ccc(S(=O)(=O)NCC(=O)NCc3ccccc3C)cc2s1,-3,0,-1,3,/,/,/
O=C(/C=C/c1ccco1)Nc1sc2c(c1C(=O)O)CCC2,21*,8,33*,15,3,-9,-3
Cc1ccc(CNc2ccc(O)cc2)cc1,20*,-8,-2,21,11*,-56,31*
CCn1c(=O)n(CC(=O)N2CCN(C(C)=O)CC2)c(=O)c2ccccc21,-1,-7,-4,8,/,/,/
C[C@H](NC(=O)OCc1ccccc1)P(=O)(O)O,1,-2,2,12,/,/,/
Oc1ccc(NC(=S)Nc2ccc(O)cc2)cc1,17*,-4,-5,20,6,-28,1
C=CCN(CC#CCN(C)C(=O)c1cccn1C(=O)OC(C)(C)C)Cc1ccc(OC)cc1OC,6,2,1,-10,/,/,/
COc1ccc(OC)c(S(=O)(=O)Nc2cccc3c(O)cccc23)c1,1,-2,0,-5,/,/,/
CC(C(=O)NC(=O)NCc1ccccc1)N1C(=O)c2ccccc2C1=O (configuration not stated),0,-2,2,2,/,/,/
CN(C)/C=N/c1ncn(-c2ncc(C(F)(F)F)cc2Cl)n1,17*,-5,-1,4,1,-5,-6
CCOC(=O)c1cnc2c(ccc3ccccc32)c1N,60*,-2,0,2,8,-40,-1
CCN(CC)c1ccc(N=C2C=CC(=O)C=C2NC(C)=O)cc1,73*,0,17,-3,36*,-184,35*

# Screens deposited in PubChem BioAssay by The Scripps Research Institute Molecular Screening Center.
